# Measles CPE: protection of cells from measles virus; protection (pct of control), % at 4 µM; 140,000 compounds, 1.5% hits; AID 841; Measles virus-infected cells, CPE protection, absorbance; in the data active means protection mostly above about 24%, no sharp cut-off; inactive means mostly below about 26%
# BB579 growth dn: chemicals that inhibit yeast BB579 growth in restrictive medium (lifespan-shortening candidates); S. cerevisiae BB579 growth, OD615, 48 h; inhibition, % at 10 µM; 140,000 compounds, 0.51% hits; AID 804;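 active means inhibition above a set limit, 3 SD over the mean compound inhibition, cut at about 44% in these data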
#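 System: DeaD yeast strain BB579; buffer or medium: CSMM-D dextrose restrictive medium; technique: OD at 615 nm; schedule: 4 h cell preincubation, 48 h compound exposure, 30 °C humidified; doses: single 10 µM dose; controls: amphotericin B 10 µg/mL, positive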
# MDM2 E3 inh: blocks human Mdm2 ubiquitin ligase activity | Q00987 | cell-based MDM2 ubiquitination luciferase reporter, 2 h; 0 = plate control, 100 = twice control, blank-subtracted | signal enhancement, % at 5 µM | 210,000 compounds, 0.11% hits | AID 1230;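 active means signal enhancement of 30% or more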;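 further: luminescence tracks abundance of the self-degrading MDM2-luciferase fusion protein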
# Target sequence (Q00987 whole entry, looked up, the tested form may be a part): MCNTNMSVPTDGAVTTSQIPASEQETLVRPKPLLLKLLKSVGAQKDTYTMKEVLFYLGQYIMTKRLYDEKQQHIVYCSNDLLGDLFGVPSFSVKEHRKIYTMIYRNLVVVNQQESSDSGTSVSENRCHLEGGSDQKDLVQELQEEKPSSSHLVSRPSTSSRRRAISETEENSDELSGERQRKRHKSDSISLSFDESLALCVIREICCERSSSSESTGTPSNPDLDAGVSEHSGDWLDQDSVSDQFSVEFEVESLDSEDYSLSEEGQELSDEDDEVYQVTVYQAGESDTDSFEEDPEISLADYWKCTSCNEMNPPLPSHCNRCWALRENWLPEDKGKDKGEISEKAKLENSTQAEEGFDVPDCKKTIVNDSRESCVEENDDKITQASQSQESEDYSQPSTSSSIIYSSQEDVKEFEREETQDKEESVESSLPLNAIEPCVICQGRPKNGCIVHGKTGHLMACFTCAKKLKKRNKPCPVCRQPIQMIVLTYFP
#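 system = mammalian cells stably expressing self-ubiquitinating, self-degrading MDM2 E3–luciferase fusion | quantity = 2000 cells per well seeded | incubation = 4 h cell settling then 2 h compound exposure, 37 °C | signal = SteadyLite luminescence, 15 min reagent step | benchmarks = plate control and blank wells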
# INS promoter inh: TRM-6 insulin promoter activity inhibition | inhibition, % at 2 µM | TRM-6 cells (human fetal islet line), insulin promoter-eGFP reporter, imaging; reporter expression induced with tamoxifen | 130,000 compounds, 0.9% hits;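 active means inhibition above the mean plus 3 SD, with well images judged a real hit on visual review, cut at about 60% in these data, passing the limit was not always enough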
# RAM inhibit: blocks the yeast RAM network; S. cerevisiae dse1pr::URA3 reporter, 5-FOA growth OD615, 2 d; analog-sensitive cbk1-as2 kinase mutant strain; inhibition, % at 50 µM; 190,000 compounds, 1.8% hits;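 active means inhibition above a set limit, 3 SD over mean compound inhibition, cut at about 8.4% in these data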;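 further: 0% = DMSO-only wells with no growth and 100% = 10 µM 1-NA-PP1 full growth; inhibition rescues growth on 5-FOA so higher OD means more RAM inhibition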
# Yeast lifespan up: extends the lifespan of yeast; 130,000 compounds, 0.68% hits; inhibition of the nicotinamide effect, % at 10 µM; S. cerevisiae growth with nicotinamide, OD615; deaD strain in restrictive glucose medium; AID 775;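 active means inhibition above a set limit, placed 3 SD over the median of all compounds, cut at about 26% in these data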;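 further: 0% = nicotinamide-treated wells and 100% = cells grown without nicotinamide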
#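 Buffer or medium: CSMM-D glucose medium, restrictive; test system: modified budding yeast, DeaD strain; compound: single dose 10 µM compound, 0.25% DMSO; schedule: culture preincubation 4 h, compound exposure 48 h, both 30 °C; detection: optical density (absorbance) at 615 nm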
# The depositor's hits bear a star; · = no result shown. Shown are actives, neighbours in structure and some others; about 4% of the full set was active somewhere.
SMILES,Measles CPE,BB579 growth dn,MDM2 E3 inh,INS promoter inh,RAM inhibit,Yeast lifespan up
Cc1ccc(-c2cc(-c3ccccc3)nc(Cl)n2)cc1,22,-11,8,·,9.4*,-23
COc1ccc(-c2c(C(F)(F)F)nn(C)c2NC(=O)CSCC(=O)O)cc1,·,·,-8,·,·,·
Cc1cc(C)cc(NC(=O)Cn2c(-c3ccccc3Cl)nc3ccccc32)c1,35*,-23,-10,·,1,-3
O=C(O)CSc1c(-c2ccccc2)[nH]c2ccccc12,10,0,-1,60,0,5
Cc1ccc(C(=O)NNC(=O)CCCN2C(=O)/C(=C/c3ccccc3Cl)SC2=S)cc1,25,-17,-17,63,10*,2
COc1ccc(-c2[nH]ncc2Oc2ccccc2OC)c(O)c1,1,-9,7,-100,0,5
COc1ccc(C(=O)C2CCCN(Cc3cccn3-c3ccc(Cl)cn3)C2)c(OC)c1 (stereo not given),·,·,-12,-39,3,·
O=C(COC(=O)CNC(=O)c1cccc([N+](=O)[O-])c1)NCc1ccco1,·,·,-16,·,2,·
CCCCOCP(=O)(CCCC)COCCCC,18,-12,-6,-54,3,-12
CC(C)(Nc1ccccc1)C(=O)c1ccccc1,32*,8,0,30,0,6
CC(C)Sc1oc(-c2ccco2)nc1S(=O)(=O)c1ccccc1,30*,-58,-18,0,2,10
O=C(c1ccco1)N(CCC(c1ccccc1)c1ccco1)Cc1ccccc1 (stereo not given),18,-29,-20,-7,11*,9
COc1cccc(N2C(=O)CC(N3CCN(C(=O)c4ccco4)CC3)C2=O)c1 (stereo not given),74*,-15,-14,11,1,-8
CCOC(=O)N1C/C(=C\c2ccccc2)C(=O)/C(=C/c2ccccc2)C1,·,·,46*,·,·,·
c1cnc2ccc(C(c3nnnn3C3CCCC3)N3CCN4CCCC4C3)cc2c1 (stereo not given),6,-4,-14,-24,0,-21
O=S(=O)(c1ccccc1)N1CCN(CC(O)COc2ccc3c(c2)CCC3)CC1 (stereo not given),31*,-37,-18,-8,0,-11
CCOC(=O)c1c(NC(=O)c2ccc(N3C(=O)[C@@H]4[C@H](C3=O)[C@H]3C=C[C@@H]4C3)cc2)sc2c1CCCC2,17,-27,-1,14,5,5
O=C(c1ccc(Br)s1)N1CCN(C/C=C/c2ccccc2)CC1,3,-56,4,28,0,1
Cc1[nH]nc(-c2ccc(O)cc2O)c1Oc1ccccc1,5,-27,4,·,0,-6
CCOc1ccc(N(CC(=O)NN=C2CCCC2)S(C)(=O)=O)cc1,·,·,-17,·,2,·
CCOCCCNC(=O)c1ccc(Br)cc1,8,47*,-1,-54,0,-25
CC(=O)c1ccc(NC(=O)Cn2c3ccccc3c3nc(=O)cc(C)n32)cc1,·,·,-6,·,·,·
CC1(C)CC(=O)c2cc(C(=O)O)c(=O)n(-c3ccccc3)c2C1,14,-24,22,-17,3,-4
CCCOc1ccc(C(=O)CCNc2cccc(Cl)c2)cc1,·,·,-6,·,9.8*,·
CCn1c(Sc2ccc([N+](=O)[O-])cn2)nnc1-c1ccco1,·,·,-7,·,-1,·
SMILES,Measles CPE,BB579 growth dn,MDM2 E3 inh,INS promoter inh,RAM inhibit,Yeast lifespan up
O=C(OCC(=O)N1CCCC1)c1cncc(Br)c1,43*,7,-21,100*,0,-3
COc1ccc(CN(C(=O)CSc2nnc(-c3ccccc3C)o2)c2ccc(F)cc2)cc1,13,-8,-8,-128,11*,·
COc1ccc(OCC(=O)N/N=C(\C)CC(=O)Nc2cccc([N+](=O)[O-])c2)cc1,·,·,32*,53,2,·
CCOC(=O)Cc1csc(NC(=O)CCCCCN2C(=O)c3ccccc3C2=O)n1,10,-37,0,-26,4,-13
CCCC1=C/C(=C/c2ccc(-c3ccccc3OC)o2)C(=O)O1,9,-51,-5,-150,8,5
Cc1ccc(C2N(c3nccs3)C(=O)C3CCCN32)cc1 (stereo not given),2,-35,2,13,0,-7
CCN(C(=S)NC(=O)c1ccccc1Br)C1CCCCC1,4,-25,-5,8,3,23
Cc1nc(CC(=O)c2ccc(O)cc2O)cs1,7,-8,-17,-27,0,-7
COc1cc(/C=C/C(=O)OCC(=O)Nc2ccc(NC(C)=O)cc2)cc(S(=O)(=O)N2CCc3ccccc32)c1OC,·,·,3,·,10*,·
CC(=O)N(Cc1ccccc1C)c1cccc(C)c1C,·,·,1,-41,2,·
Cc1ccc(S(=O)(=O)N[C@@H](Cc2ccccc2)C(=O)CCl)cc1,17,-35,·,14,-1,49*
CCN(C(=O)CSc1ncnc2sc(C)c(C)c12)C1CCS(=O)(=O)C1 (stereo not given),·,·,-7,0,1,·
COc1cc(S(=O)(=O)N(C)C)ccc1F,5,-3,3,40,1,-8
COc1ccccc1NC(=O)/C(=C/c1cccc([N+](=O)[O-])c1)c1ccccc1,12,-14,-13,33,11*,-3
O=C(Nc1ccc(F)cc1F)c1ccc(COc2c(F)c(F)cc(F)c2F)o1,4,-38,6,32,8.6*,-13
CCCCC(=O)N(Cc1ccc(F)cc1)C1CCS(=O)(=O)C1 (stereo not given),·,·,-6,·,·,·
CC(C)CC(=O)/C(=C\c1ccc(Cl)cc1Cl)n1cncn1,1,61*,-12,57,-1,-3
CCOC(=O)c1c(C)oc2c1c(C=NCC1CCCO1)c(O)c1ccccc12 (stereo not given),10,-62,-1,0,6,29*
CCOC(=O)c1c(C)n(C)c2ccc(OC)c(NC(=O)CN3CCN(C(=O)c4ccco4)CC3)c12,26*,-57,-7,31,0,-1
Cc1cc(C)n(C(=O)c2ccc(NC(=O)CC(C)C)cc2)n1,4,-21,-17,74*,0,-16
CC1(C)CC(=O)C(C(C2=C(O)CC(C)(C)CC2=O)c2ccc([N+](=O)[O-])cc2)C(=O)C1 (stereo not given),·,-31,-8,-3,2,38*
CCOC(=O)c1c(C)oc2c1cc(O)c1ccccc12,17,-33,-13,55,0,-7
NC(=O)Nc1ccc(C(=O)OCC(=O)Nc2ccc(Cl)cn2)cc1,·,·,-11,·,·,·
COC(=O)C1=NN(c2ccccc2)C2(S1)SC(C(C)=O)=C(C)N2c1ccccc1 (stereo not given),10,-30,5,-8,1,-8
CC1(C)Cn2c(nnc2-c2cccc(O)c2)S1,9,-7,-20,91*,0,-11
